Broadly, the IC50 is the concentration at which inhibition is half-maximal.

Some results are limits rather than exact numbers.

For assay [1], the species on record is Rattus norvegicus. As to the kind of experiment: Selectivity ratio of IC50 for rat GluA1 receptor flip form to IC50 for rat GluN1/2A receptor. An outline of the steps:
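Ratio IC50(GluA1)/IC50(GluN1/2A), each IC50 from composite dose−response data of 5 to 10 oocytes in two-electrode voltage clamp. GluA1_i driven by 300 μM glutamate; GluN1/2A driven by 100 μM glutamate plus 100 μM glycine; antagonist coapplied.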

Assay [2] addresses Glutamate NMDA receptor; Grin1/Grin2a (Rattus norvegicus, UniProt P35439+Q00959). Briefly: Inhibition of rat GluN1/2A receptor expressed in Xenopus laevis oocyte assessed as glutamate and glycine-induced current at holding potentials from -80 to -40 mV by two electrode voltage clamp analysis. An outline of the steps: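 Oocytes injected with 25 nL GluN1/N2A cRNA (1:1, 0.05 ng/nL), held at 17 °C in Barth's medium with gentamicin, recorded 3−6 days later by two-electrode voltage clamp in frog Ringer's. Current evoked by 100 μM L-glutamate plus 100 μM glycine, antagonist coapplied at rising levels; holding potentials −40, −60, −80 mV. IC50 from logistic fit, triplicate curves.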
A general note: Two-electrode voltage clamp is typically applied to oocytes expressing channels or transporters.

The species named for assay [3] is Rattus norvegicus. Briefly: Selectivity ratio of IC50 for rat GluN1/2A receptor to IC50 for rat GluA1 receptor flip form. An outline of the steps:
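Ratio IC50(GluN1/2A)/IC50(GluA1), each IC50 from composite dose−response data of 5 to 10 oocytes in two-electrode voltage clamp. GluA1_i driven by 300 μM glutamate; GluN1/2A driven by 100 μM glutamate plus 100 μM glycine; antagonist coapplied.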

Assay [4] concerns the target Glutamate receptor 1 (Rattus norvegicus, UniProt P19490). Briefly: Inhibition of rat GluA1 receptor flip form expressed in Xenopus laevis oocyte assessed as glutamate-induced current at holding potentials from -80 to -40 mV by two electrode voltage clamp analysis. The method, boiled down: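 Oocytes injected with 25 nL GluA1_i cRNA (1 ng/nL), kept at 17 °C in Barth's medium with gentamicin, recorded 3−6 days later under two-electrode voltage clamp in frog Ringer's superfusion. Current evoked by 300 μM L-glutamate, then increasing antagonist coapplied with agonist; holding potentials −40, −60, −80 mV. Per-oocyte logistic fit for IC50, triplicate curves.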

Chain of Glutamate receptor 1 (P19490 whole entry, the tested form may be a part): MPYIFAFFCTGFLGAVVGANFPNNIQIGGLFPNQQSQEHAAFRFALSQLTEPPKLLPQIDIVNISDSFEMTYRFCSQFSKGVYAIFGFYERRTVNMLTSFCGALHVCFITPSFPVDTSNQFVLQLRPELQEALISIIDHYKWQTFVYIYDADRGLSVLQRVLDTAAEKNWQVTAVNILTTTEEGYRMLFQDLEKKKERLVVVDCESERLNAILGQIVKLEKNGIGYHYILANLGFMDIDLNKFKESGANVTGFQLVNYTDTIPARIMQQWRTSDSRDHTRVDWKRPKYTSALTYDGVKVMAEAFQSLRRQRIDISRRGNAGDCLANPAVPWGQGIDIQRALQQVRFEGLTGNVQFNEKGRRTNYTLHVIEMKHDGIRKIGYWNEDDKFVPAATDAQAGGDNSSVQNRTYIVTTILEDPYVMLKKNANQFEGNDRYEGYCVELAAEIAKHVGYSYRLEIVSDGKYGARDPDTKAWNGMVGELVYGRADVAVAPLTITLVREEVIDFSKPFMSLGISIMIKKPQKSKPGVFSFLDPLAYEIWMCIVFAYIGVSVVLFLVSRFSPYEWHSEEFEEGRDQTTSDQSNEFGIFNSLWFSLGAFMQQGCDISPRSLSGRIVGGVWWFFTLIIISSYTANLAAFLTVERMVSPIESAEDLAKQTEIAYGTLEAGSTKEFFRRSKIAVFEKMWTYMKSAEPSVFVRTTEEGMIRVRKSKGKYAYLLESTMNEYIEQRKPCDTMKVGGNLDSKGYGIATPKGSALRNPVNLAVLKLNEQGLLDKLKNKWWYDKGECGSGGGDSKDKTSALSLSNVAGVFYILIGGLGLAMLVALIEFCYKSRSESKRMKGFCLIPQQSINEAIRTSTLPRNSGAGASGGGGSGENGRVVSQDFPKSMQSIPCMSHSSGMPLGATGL
Chain of Glutamate NMDA receptor; Grin1/Grin2a (Q00959 whole entry, other chains not shown): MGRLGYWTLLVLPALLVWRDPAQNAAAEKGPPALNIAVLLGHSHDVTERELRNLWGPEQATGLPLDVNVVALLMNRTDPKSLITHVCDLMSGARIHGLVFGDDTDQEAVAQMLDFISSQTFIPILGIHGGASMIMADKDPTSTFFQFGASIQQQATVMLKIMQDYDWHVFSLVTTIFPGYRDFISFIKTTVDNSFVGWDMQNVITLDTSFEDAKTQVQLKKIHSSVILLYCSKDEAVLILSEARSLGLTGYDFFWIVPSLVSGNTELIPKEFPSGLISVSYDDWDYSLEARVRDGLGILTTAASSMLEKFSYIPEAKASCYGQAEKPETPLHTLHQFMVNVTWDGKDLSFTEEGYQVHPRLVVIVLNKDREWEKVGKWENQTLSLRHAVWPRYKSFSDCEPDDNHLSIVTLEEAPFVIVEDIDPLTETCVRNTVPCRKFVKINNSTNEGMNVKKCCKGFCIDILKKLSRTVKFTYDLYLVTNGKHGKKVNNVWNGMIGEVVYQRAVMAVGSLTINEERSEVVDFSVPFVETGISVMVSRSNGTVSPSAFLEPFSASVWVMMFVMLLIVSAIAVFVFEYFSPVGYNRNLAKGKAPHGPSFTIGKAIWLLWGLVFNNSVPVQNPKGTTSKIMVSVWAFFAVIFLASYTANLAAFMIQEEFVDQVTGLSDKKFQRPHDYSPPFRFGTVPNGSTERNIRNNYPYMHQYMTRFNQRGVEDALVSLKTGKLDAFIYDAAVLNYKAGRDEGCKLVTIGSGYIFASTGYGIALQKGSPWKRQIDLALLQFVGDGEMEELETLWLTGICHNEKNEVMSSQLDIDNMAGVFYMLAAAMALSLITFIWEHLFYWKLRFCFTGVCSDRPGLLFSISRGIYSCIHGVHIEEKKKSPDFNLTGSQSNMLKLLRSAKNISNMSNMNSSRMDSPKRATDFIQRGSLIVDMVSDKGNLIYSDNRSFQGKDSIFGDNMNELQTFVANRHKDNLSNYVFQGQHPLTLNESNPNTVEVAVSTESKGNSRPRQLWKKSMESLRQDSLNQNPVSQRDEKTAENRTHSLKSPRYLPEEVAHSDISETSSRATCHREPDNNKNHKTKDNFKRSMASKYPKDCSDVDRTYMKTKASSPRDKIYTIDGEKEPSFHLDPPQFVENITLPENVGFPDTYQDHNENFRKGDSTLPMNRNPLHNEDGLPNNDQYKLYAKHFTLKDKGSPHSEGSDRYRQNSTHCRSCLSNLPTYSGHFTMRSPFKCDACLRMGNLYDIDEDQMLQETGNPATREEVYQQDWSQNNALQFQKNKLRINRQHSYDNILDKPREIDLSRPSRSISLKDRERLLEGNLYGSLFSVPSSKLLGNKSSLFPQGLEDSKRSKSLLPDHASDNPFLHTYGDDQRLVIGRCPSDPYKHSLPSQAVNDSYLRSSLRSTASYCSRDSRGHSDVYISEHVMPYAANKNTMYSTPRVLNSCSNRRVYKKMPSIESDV

On to `N=C(N)NCCC[C@H](N)C(=O)NCCCNCCCNCCCCCNC(=O)[C@H](CC(N)=O)NC(=O)Cc1ccc(O)cc1O`, for which, in assay [1], the Ratio IC50 came to 8. Besides, the IC50 in assay [2] stood at 10 nM.
For the compound `N=C(N)NCCC[C@H](N)C(=O)NCCCCCCCCNCCCCNC(=O)[C@H](CC(N)=O)NC(=O)Cc1ccc(O)cc1O`, the Ratio IC50 in assay [1] is 0.08; in assay [3] it was 12. The IC50 in assay [2] came to 231 nM; in assay [4], 19 nM.
On to `NC(=O)C[C@H](NC(=O)Cc1ccc(O)cc1O)C(=O)NCCCCCCCNCCCCCNC(=O)[C@@H](N)CCCN=C(N)N`, for which the results for the 50% inhibitory concentration (IC50) in assay [2] and in assay [4] were 17 nM and 118 nM, respectively.
Regarding `N=C(N)NCCC[C@H](N)C(=O)NCCCCNCCCCCCCCNC(=O)[C@H](CC(N)=O)NC(=O)Cc1ccc(O)cc1O`, the Ratio IC50 in assay [1] was found to be 10.
Same read-out and setting: the value for `N=C(N)NCCC[C@H](N)C(=O)NCCCNCCCCCCCCCNC(=O)[C@H](CC(N)=O)NC(=O)Cc1ccc(O)cc1O` was 32.
Turning to `N=C(N)NCCC[C@H](N)C(=O)NCCCCCCCCCNCCCNC(=O)[C@H](CC(N)=O)NC(=O)Cc1ccc(O)cc1O`, the Ratio IC50 in assay [1] and in assay [3] was under 0.06 in each case. In addition, the figures for the half-maximal inhibitory concentration (IC50) in assay [2] and in assay [4] were over 3000 nM and 171 nM, respectively.
For `N=C(N)NCCC[C@H](N)C(=O)NCCCCCNCCCCCCCNC(=O)[C@H](CC(N)=O)NC(=O)Cc1ccc(O)cc1O`, the Ratio IC50 in assay [1] was determined as 7.
Regarding `N=C(N)NCC[C@@H](N)C(=O)NCCCCCNCCCCCCCNC(=O)[C@H](CC(=O)O)NC(=O)Cc1ccc(O)cc1O`, the Ratio IC50 in assay [1] amounted to 0.07; in assay [3], 13. Besides, the IC50 in assay [2] is 2230 nM; in assay [4], 167 nM.
The corresponding values for `N=C(N)NCCC[C@H](N)C(=O)NCCCCCCCNCCCCCNC(=O)[C@H](CC(N)=O)NC(=O)Cc1ccc(O)cc1O` are 0.09, 11, 842 nM and 78 nM.
`N=C(N)NCC[C@@H](N)C(=O)NCCCCCNCCCCCCCNC(=O)[C@@H](NC(=O)Cc1ccc(O)cc1O)c1c[nH]c2ccccc12`: the Ratio IC50 in assay [1] turned out to be 3.4.
For the compound `NC(=O)C[C@H](NC(=O)Cc1ccc(O)cc1O)C(=O)NCCCCCCCCCNCCCNC(=O)[C@@H](N)CCCN=C(N)N`, the IC50 in assay [2] stood at 14 nM; in assay [4], 454 nM.
Taken in the same sequence, the figures for `NC(=O)C[C@H](NC(=O)Cc1ccc(O)cc1O)C(=O)NCCCCCCCCNCCCCNC(=O)[C@@H](N)CCCN=C(N)N` were 8 nM and 83 nM.
As to `N=C(N)NCCC[C@H](N)C(=O)NCCCCCCNCCCCCCNC(=O)[C@H](CC(N)=O)NC(=O)Cc1ccc(O)cc1O`, the Ratio IC50 in assay [1] came out at 2. Besides, the IC50 was determined as 21 nM in assay [2] and 46 nM in assay [4].

For the origin of these results see ChEMBL document CHEMBL2311516, “Structure-activity relationship studies of argiotoxins: selective and potent inhibitors of ionotropic glutamate receptors” (J Med Chem, 2013).
